Compounds with a hit are over-represented: about 9.6% of the library has one in this group of screens.
HCT116 bCat-KO – beta-catenin-lacking colon tumor cell growth suppression; HCT116 beta-catenin knockout viability, CellTiter-Glo, 60 h; stronger effect = lower value; viability, % at 10 µM; 140,000 tested, 1.5% active; AID 818;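 active = viability at or under a set limit, the compound median less 4 SD, cut at about 6% in these data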
PTEN del growth – PTEN-deleted cell growth suppression; HCT116 PTEN-null viability, CellTiter-Glo, 60 h; stronger effect = lower value; viability, % at 10 µM; 140,000 tested, 1.2% active;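 active = viability at or below a set limit, 4 SD under the median of all tested compounds, cut at about 3.7% in these data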;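 note: PTEN knockout HCT116 line with beta catenin targeted HCT116 as companion control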
TNAP act hiacc – TNAP (human) activation, high acceptor; P05186; purified TNAP, CDP-star luminescence, 1 M DEA, 30 min; stronger effect = higher value; 0 = EDTA background, 1 = DMSO-only activity; activation factor at 20 µM; 200,000 tested, under 10 active;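 active = activation factor at least 2 at 20 µM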
Target sequence (P05186 whole entry, looked up): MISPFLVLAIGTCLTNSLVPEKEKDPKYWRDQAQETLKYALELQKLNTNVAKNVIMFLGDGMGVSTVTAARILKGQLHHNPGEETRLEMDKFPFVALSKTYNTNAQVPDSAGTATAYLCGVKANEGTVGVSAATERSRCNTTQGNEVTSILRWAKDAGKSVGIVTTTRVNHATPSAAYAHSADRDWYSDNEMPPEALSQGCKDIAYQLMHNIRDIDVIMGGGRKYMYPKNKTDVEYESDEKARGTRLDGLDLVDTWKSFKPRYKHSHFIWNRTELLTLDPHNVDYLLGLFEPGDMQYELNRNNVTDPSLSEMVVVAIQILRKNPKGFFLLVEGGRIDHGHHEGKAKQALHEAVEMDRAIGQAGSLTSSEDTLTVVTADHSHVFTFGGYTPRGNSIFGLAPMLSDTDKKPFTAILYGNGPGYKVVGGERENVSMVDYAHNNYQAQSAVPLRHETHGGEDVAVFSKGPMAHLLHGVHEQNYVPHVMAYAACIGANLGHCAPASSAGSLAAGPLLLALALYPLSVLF
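Control set: EDTA negative control, DMSO positive control / Assay system: human TNAP / Quantity: TNAP 1/800 final / Evaluation: TNAP activation factor scaled between EDTA and DMSO control wells / Measured by: luminescent substrate turnover signal / Compound dosing: one dose, 20 µM / Times: 30 min enzyme reaction at room temperature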
TNAP inh noacc – TNAP (human) inhibition, acceptor-free conditions; purified TNAP, CDP-star luminescence, 30 min; inhibition, % at 20 µM; 200,000 tested, 0.26% active; AID 1012;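 active = tissue-nonspecific alkaline phosphatase inhibition above about 50% at 20 µM in the single-dose screen, limit read from the data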
TNAP inh hi DEA – blocks human TNAP under high phosphate acceptor concentration | P05186 | inhibition, % at 20 µM | purified TNAP, CDP-star luminescence, 1 M DEA | 200,000 tested, 0.03% active;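 active = over 50% inhibition of tissue-nonspecific alkaline phosphatase at 20 µM in the single-dose screen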
L major viab – Leishmania major promastigote growth inhibition; inhibition, % at 10 µM; Leishmania major promastigotes, resazurin fluorescence viability; 200,000 tested, 9% active; AID 1063; in the data active = inhibition above about 50%;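 note: promastigotes grown with compound for 44 hours at 28 °C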
Numbers stand for hits; - = inactive; . = not tested or not shown.

SMILES | HCT116 bCat-KO | PTEN del growth | TNAP act hiacc | TNAP inh noacc | TNAP inh hi DEA | L major viab
O=C(NCCCn1ccnc1)c1cc(-c2ccc3c(c2)OCO3)on1 | - | - | - | - | - | -
CCCNC(=O)CSc1nc2ccccc2c(=O)n1CCC | . | . | - | - | - | -
COc1ccc(/C=N/N=C2/NC(=O)C(CC(=O)NC(N)=O)S2)cc1 (centres undefined) | . | . | - | - | - | -
COc1ccc(C=C(C(C)=O)C(C)=O)cc1OC | - | - | - | - | - | -
N#CC1=C(N)NC(SCc2ccccc2)=C(C#N)C12CCCCC2 | - | - | - | - | - | 99
CC(=O)OCC(=O)N1N=C(c2ccc3ccccc3c2)CC1c1ccccc1 (centres undefined) | . | . | - | - | - | 86
CCOc1ccc2oc(C(=O)NC(C)(C)CC)c(C)c2c1 | . | . | - | - | - | -
CC(C)c1csc(CN2CCN(Cc3ccc(F)c(F)c3)C(CCO)C2)n1 (centres undefined) | . | . | - | - | - | 70
CCc1cccc(CC)c1NC(=O)COC(=O)CCc1cc(OC)c(OC)c(OC)c1 | - | - | - | - | - | -
COCCN(C(=S)Nc1c(C)cc(C)cc1C)C(C)c1cccnc1 (centres undefined) | - | - | - | - | - | 89
Cc1ccccc1OCCSc1nnc(-c2cccnc2)n1N | - | - | - | - | - | -
COc1ccccc1CN(Cc1nc2ccccc2c(=O)[nH]1)C(=O)Nc1cccc(C)c1 | - | - | - | - | - | 85.8
COC(=O)c1ccc2c(c1)N(Cc1ccccc1F)C(=O)c1ccccc1S2=O (centres undefined) | - | - | - | - | - | 100
Cc1sc2ncn(CC(=O)OC(C)C)c(=O)c2c1C | - | - | - | - | - | -
COC(=O)CSc1nc2cc3c(cc2cc1C)OCO3 | . | . | - | - | - | -
COc1ccc(S(=O)(=O)N2CCCCCC2)cc1N(C)S(=O)(=O)c1ccc(C)cc1 | - | - | - | - | - | 51
CC(c1ccco1)N(C(=O)c1ccccc1NS(=O)(=O)c1ccc(Cl)c([N+](=O)[O-])c1)c1ccccn1 (centres undefined) | - | - | - | - | - | 81
CCn1cc([N+](=O)[O-])c(C(=O)N2N=C(c3ccc4ccccc4c3)CC2c2ccccc2O)n1 (centres undefined) | 3.2 | - | - | - | - | -
CCN(CC)CC#CC(OC)(c1ccccc1)c1ccccc1 | . | . | - | - | - | 64
Cc1ccc(OCc2nnc(SC(C)C(=O)O)n2Cc2ccccc2)cc1 (centres undefined) | . | . | - | - | - | -
C(=C\c1ccccc1)/CSc1nnc(-c2cccnc2)o1 | - | - | - | - | - | -
Cc1ccc(NC(=O)CNc2ccccc2CN(C)C2CCCCC2)cc1 | . | . | - | - | - | 60
CC(C)N(C(=O)CS(=O)(=O)c1ccc(Cl)c(Cl)c1)C(C)C | . | . | - | - | - | 85.4
CSc1ccccc1NC(=O)c1ccc(CN2CCOCC2)cc1 | . | . | - | - | - | -
CC(C)(C)c1cc(N)on1 | - | - | - | - | - | -
SMILES | HCT116 bCat-KO | PTEN del growth | TNAP act hiacc | TNAP inh noacc | TNAP inh hi DEA | L major viab
CC(=O)c1ccc(NC(=O)C2CC(=O)N(C(C)C)C2)cc1 (centres undefined) | . | . | - | - | - | -
Cc1ccc(N2C(=O)C3C4C=CC(CNC(=S)Nc5cccc(Cl)c5)(O4)C3C2=O)cc1 (centres undefined) | - | - | - | - | - | 79
CC(C)C(c1nnnn1Cc1ccccc1)N1CCN(Cc2ccc3c(c2)OCO3)CC1 (centres undefined) | - | - | - | - | - | 89
O=C(CNCCC1=CCCCC1)Nc1ccccc1N1CCCCC1 | - | - | - | - | - | 97
CCOc1ccc(/C=C/C(=O)Nc2cccc(C(C)=O)c2)cc1 | - | - | - | - | - | -
CCN(CC)S(=O)(=O)c1ccc(OC)c(NC(=S)Nc2cccc(C)c2C)c1 | - | - | - | - | - | 97
Fc1ccc(NC(=S)NC2CC3CCCC(C2)N3Cc2cccs2)cc1 (centres undefined) | . | . | - | - | - | 94
CCOC(=O)C1(CCOc2ccccc2)CCN(Cc2ccncc2)CC1 | . | . | - | - | - | 86
COc1cccc(C(=O)C2=NN(C(C)=O)CC2c2ccco2)c1 (centres undefined) | . | . | - | - | - | -
O=C(CSc1nnc(NC(=O)c2ccc(S(=O)(=O)N3CCOCC3)cc2)s1)Nc1ccccc1C(F)(F)F | - | - | - | - | - | 92.3
CCOc1cc2c3c(c1)C1(C(=O)N3C(C)(C)CC2C)C(C#N)=C(N)N2C(=C1C#N)Nc1ccccc12 (centres undefined) | - | - | - | - | - | 66
CC(C)(C)c1ccc(C(=O)NC(=S)NCc2cccnc2)cc1 | - | - | - | - | - | -
CC1(c2ccccc2)NC(=O)N(N)C1=O (centres undefined) | . | . | - | - | - | -
COc1ccc(CSc2nc3ccccc3c(=O)n2CCCN2CCOCC2)cc1F | . | . | - | - | - | 97.9
O=C(CCN1CCN(Cc2ccccc2)CC1)Nc1cccc(Cl)c1 | - | - | - | - | - | 89
COc1ccc(/C=C(\C#N)C(=O)OCC(=O)NCc2ccc(Cl)cc2)cc1 | - | - | - | - | - | 59
O=c1c(C(c2nnnn2C2CCCCC2)N2CCCCC2)coc2ccc(Cl)cc12 (centres undefined) | - | - | - | - | - | 62
CC(Sc1nc(N(C)C)nc(N2CCOCC2)n1)C(=O)Nc1ccccc1 (centres undefined) | - | - | - | - | - | 63
Cc1ccc(-c2cc(C(=O)O)c3sc(N4CCCCC4)nc3n2)cc1 | - | - | - | - | - | -
CN(C)CCCN=Cc1c(O)n(Cc2ccccc2)c(=O)c2ccccc12 | - | - | - | - | - | 92.4
CCN(Cc1ccccc1)C(=O)c1ccc(Cl)cc1[N+](=O)[O-] | . | . | - | - | - | -
Cc1cccc(Nc2ncnc(N)c2[N+](=O)[O-])n1 | . | . | - | - | - | -
Cc1nc(S(=O)(=O)N(C)c2ccccc2)c(C#N)c(C)c1Cl | 3.3 | - | - | - | - | 72
O=C(NCC1CCCO1)NC12CC3CC(CC(C3)C1)C2 (centres undefined) | - | - | - | - | - | -
Cn1c(=O)c2c(nc(N/N=C/c3ccc(OC(=O)c4ccco4)cc3)n2Cc2ccccc2)n(C)c1=O | - | - | - | - | - | 61
CCOc1ccc(CN2CCN(CC3=Cc4cccc(OC)c4OC3)CC2CCO)cc1 (centres undefined) | . | . | - | - | - | 78
CCCn1c(N/N=C(C)\C=C\c2ccccc2)nc2c1c(=O)[nH]c(=O)n2C | . | . | - | - | - | -
